Hits are enriched below; roughly 0.9% of the tested compounds scored in any of these assays.
S1P4 antag: S1P4 receptor antagonists, primary screen, cell-based | Sphingosine 1-phosphate receptor 4 (Homo sapiens), O95977 | hit rate 0.26% among 220,000 | S1P4-expressing cells, antagonist mode, reporter read-out | AID 1510, 2009 | inhibition, % at 4.98 µM; in the data active = inhibition above about 29%;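 note: 0% = wells stimulated with agonist and 100% = vehicle wells without agonist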
MDM2 E3 inh: MDM2-luciferase reporter signal enhancers, primary screen, MDM2 E3 ligase inhibitor project, cell-based, luminescence, 1536-well; E3 ubiquitin-protein ligase Mdm2 (Homo sapiens), Q00987; cell-based MDM2 ubiquitination luciferase reporter, 2 h; 0 = plate control, 100 = twice control, blank-subtracted; signal enhancement, % at 5 µM; hit rate 0.11% among 210,000;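 active = signal enhancement of 30% or more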;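 note: luminescence tracks abundance of the self-degrading MDM2-luciferase fusion protein; higher signal means inhibition of MDM2 E3 ligase activity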
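Timing – 2 h compound exposure at 37 °C · Assay system – mammalian cells stably expressing self-ubiquitinating, self-degrading MDM2 E3–luciferase fusion · Amount – 2000 cells seeded into each well · Measure – % luminescence enhancement versus blank-corrected plate control mean · Measured by – SteadyLite luminescence, 15 min reagent step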
Biofilm kill mix: clotrimazole potentiators killing C. albicans biofilm, primary screen, 4-compound mixtures. C. albicans biofilm persisters + clotrimazole, fluorescence viability; primary screen in compound mixtures of four per well. inhibition, % at 7.6 µM. hit rate 0.02% among 120,000. AID 1242, 2008;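 active = inhibition above 30.3% in the primary screen of four-compound pools, then above 30% when the compound was retested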;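 note: compounds exposed to preformed 24 h biofilms for 48 h; 0% = untreated biofilm control and 100% = clotrimazole plus chlorhexidine kill blank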
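Test system: C. albicans biofilms. Buffer or medium: RPMI/MOPS medium, pH 7.0. Timing: 48 h compound exposure at 37 °C. Technique: Alamar Blue fluorescence. Evaluation: percent inhibition of biofilm viability.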
S1P3 antag: S1P3 receptor antagonists, primary screen, cell-based | CHO S1P3 NFAT-BLA reporter, FRET fluorescence, antagonist mode | inhibition, % at 4.98 µM | Sphingosine 1-phosphate receptor 3 (Homo sapiens), Q99500 | hit rate 0.27% among 170,000;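 active = inhibition above the plate cutoff, the mean inhibition of test wells on that plate plus 3 SD, cut at about 28% in these data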;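 note: cells challenged with S1P at its EC80 of 0.8 µM; blue over green emission ratio from cleaved BLA substrate after 4 h stimulation; 0% = S1P-stimulated wells and 100% = unstimulated DMSO-only wells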
S1P4 ag: S1P4 receptor agonists, primary screen, cell-based | hit rate 0.35% among 220,000 | activation, % at 4.98 µM | S1P4-expressing cell line, agonist reporter assay; in the data active = activation above about 11%;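 note: 0% = DMSO vehicle and 100% = reference agonist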
S1P4 antag cf: S1P4 receptor antagonists, human, confirmation, cell-based. shares compounds with S1P4 antag. S1P4-expressing cell line, antagonist mode, reporter read-out. inhibition, % at 4.98 µM. hit rate 71% among 520. AID 1524, 2009; in the data active = inhibition above about 30%
S1P1 antag: S1P1 receptor antagonists, human, counter-screen for S1P4 antagonist project, cell-based | cell-based S1P1 antagonist counterscreen, inhibition | inhibition, % at 4.98 µM | shares compounds with S1P4 antag | hit rate 37% among 520; in the data active = inhibition above about 40%;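 note: receptor stimulated with S1P near its EC80; 0% = agonist stimulated wells and 100% = vehicle only wells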
Numbers without * were called inactive; nt = no result shown.

SMILES	S1P4 antag	MDM2 E3 inh	Biofilm kill mix	S1P3 antag	S1P4 ag	S1P4 antag cf	S1P1 antag
CCOP(=S)(OCC)SCC(=O)NC(C)(CC)C(=O)O (centres undefined)	-12	-10	nt	nt	-2	nt	nt
Cc1ccsc1C(=O)C1CCCN(Cc2cnc(N3CCCC3)s2)C1 (centres undefined)	-13	2	24	12	-1	nt	nt
CC1=CC2/C=C(\C)CCC(O)C(O)/C=C/C(=O)C23C(=O)NC(CC(C)C)C3C1C (centres undefined)	64*	4	19	7	-1	114*	23
COCCNCCOc1ccc(C(C)(C)c2ccccc2)cc1	16	-16	15	-2	0	nt	nt
CCn1nc(-c2cccs2)nc2c(=O)n(C)c(=O)nc1-2	nt	-18	nt	106*	nt	nt	nt
